Source: ChEMBL document CHEMBL2380260, “Structure-activity relationship of N,N'-disubstituted pyrimidinetriones as Ca(V)1.3 calcium channel-selective antagonists for Parkinson's disease” (J Med Chem, 2013)
pIC50: −log10 of the molar value.

Key:
[1] = target: Voltage-dependent L-type calcium channel subunit alpha-1D (Rattus norvegicus, UniProt P27732); assay: Antagonist activity at rat CaV1.3alpha1D transfected in HEK293 cells by FLIPR assay; assay type: cell-based
Procedure, shortened: (§1)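 HEK293 cells stably expressing the L-type channel (rat CaV1.3 α1D with all alternative splice sites, or rabbit CaV1.2 α1C), each co-expressed with rat β3 and α2δ-1 subunits. Cells plated at 4 × 10⁴ cells/well and cultured in DMEM with 10% FBS for 4 days. Calcium influx read by Fluo-8 no-wash dye fluorescence on FLIPR Tetra. IC50 from triplicate percent-inhibition data fitted to a one-site sigmoidal model.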

[2] = target: Voltage-dependent L-type calcium channel subunit alpha-1C (Oryctolagus cuniculus, UniProt P15381); assay: Antagonist activity at rabbit CaV1.2alpha1C transfected in HEK293 cells by FLIPR assay; assay type: cell-based; procedure, shortened: as §1
Sequence of Voltage-dependent L-type calcium channel subunit alpha-1C (P15381 whole entry): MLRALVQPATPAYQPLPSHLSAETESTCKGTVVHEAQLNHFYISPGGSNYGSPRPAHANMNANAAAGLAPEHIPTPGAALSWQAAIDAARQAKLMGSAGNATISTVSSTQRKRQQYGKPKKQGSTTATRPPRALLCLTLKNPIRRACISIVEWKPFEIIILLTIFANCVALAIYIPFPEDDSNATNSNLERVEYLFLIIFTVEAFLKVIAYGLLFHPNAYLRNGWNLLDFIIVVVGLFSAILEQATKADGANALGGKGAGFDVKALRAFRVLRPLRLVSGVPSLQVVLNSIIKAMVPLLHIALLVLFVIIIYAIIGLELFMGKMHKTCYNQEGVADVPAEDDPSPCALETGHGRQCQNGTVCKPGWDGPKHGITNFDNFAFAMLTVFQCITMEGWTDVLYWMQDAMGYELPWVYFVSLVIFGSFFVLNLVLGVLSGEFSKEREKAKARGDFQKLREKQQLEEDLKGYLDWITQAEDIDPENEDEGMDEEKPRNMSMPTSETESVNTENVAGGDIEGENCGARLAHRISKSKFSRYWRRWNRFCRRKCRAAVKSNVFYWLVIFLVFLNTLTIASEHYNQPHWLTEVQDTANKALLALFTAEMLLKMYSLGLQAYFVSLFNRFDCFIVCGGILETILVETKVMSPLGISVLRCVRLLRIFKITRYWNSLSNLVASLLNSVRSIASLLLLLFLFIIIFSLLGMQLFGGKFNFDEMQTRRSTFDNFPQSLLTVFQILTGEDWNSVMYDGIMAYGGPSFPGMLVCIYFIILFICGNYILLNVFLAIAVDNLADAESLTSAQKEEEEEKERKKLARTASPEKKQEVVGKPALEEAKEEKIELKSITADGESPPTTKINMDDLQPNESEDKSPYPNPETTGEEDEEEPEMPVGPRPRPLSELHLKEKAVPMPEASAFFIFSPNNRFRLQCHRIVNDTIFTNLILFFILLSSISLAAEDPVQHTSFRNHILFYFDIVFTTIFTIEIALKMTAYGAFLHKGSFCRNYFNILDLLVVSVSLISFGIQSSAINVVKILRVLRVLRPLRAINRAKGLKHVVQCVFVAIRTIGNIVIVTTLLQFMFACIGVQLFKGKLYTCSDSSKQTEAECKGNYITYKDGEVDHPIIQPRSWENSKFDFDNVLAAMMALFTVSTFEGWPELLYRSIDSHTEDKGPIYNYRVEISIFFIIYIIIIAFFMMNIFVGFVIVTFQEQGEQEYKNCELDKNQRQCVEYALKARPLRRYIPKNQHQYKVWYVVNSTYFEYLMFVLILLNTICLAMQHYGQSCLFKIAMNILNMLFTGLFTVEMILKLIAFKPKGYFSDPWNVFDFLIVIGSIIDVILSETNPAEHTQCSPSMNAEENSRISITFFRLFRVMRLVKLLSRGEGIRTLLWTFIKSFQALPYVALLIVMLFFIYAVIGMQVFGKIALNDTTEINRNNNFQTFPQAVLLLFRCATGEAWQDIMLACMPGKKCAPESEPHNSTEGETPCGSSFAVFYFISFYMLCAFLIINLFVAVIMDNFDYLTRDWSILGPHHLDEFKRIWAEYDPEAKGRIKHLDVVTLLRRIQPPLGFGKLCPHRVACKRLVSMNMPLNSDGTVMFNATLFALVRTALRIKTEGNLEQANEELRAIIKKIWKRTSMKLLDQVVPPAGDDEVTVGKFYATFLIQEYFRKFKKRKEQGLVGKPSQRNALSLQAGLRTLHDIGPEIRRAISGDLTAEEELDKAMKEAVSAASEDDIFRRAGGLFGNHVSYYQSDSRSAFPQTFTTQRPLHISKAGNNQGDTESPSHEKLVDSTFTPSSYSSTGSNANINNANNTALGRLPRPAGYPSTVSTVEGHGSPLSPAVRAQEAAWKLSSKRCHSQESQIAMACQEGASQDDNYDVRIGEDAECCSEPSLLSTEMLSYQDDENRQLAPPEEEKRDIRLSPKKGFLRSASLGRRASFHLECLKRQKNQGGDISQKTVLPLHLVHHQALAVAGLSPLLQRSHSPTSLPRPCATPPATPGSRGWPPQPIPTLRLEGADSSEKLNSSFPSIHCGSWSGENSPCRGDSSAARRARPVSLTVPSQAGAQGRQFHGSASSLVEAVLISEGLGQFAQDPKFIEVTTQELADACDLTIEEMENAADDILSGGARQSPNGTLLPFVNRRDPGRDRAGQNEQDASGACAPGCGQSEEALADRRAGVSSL

Sequence of Voltage-dependent L-type calcium channel subunit alpha-1D (P27732 whole entry, canonical isoform): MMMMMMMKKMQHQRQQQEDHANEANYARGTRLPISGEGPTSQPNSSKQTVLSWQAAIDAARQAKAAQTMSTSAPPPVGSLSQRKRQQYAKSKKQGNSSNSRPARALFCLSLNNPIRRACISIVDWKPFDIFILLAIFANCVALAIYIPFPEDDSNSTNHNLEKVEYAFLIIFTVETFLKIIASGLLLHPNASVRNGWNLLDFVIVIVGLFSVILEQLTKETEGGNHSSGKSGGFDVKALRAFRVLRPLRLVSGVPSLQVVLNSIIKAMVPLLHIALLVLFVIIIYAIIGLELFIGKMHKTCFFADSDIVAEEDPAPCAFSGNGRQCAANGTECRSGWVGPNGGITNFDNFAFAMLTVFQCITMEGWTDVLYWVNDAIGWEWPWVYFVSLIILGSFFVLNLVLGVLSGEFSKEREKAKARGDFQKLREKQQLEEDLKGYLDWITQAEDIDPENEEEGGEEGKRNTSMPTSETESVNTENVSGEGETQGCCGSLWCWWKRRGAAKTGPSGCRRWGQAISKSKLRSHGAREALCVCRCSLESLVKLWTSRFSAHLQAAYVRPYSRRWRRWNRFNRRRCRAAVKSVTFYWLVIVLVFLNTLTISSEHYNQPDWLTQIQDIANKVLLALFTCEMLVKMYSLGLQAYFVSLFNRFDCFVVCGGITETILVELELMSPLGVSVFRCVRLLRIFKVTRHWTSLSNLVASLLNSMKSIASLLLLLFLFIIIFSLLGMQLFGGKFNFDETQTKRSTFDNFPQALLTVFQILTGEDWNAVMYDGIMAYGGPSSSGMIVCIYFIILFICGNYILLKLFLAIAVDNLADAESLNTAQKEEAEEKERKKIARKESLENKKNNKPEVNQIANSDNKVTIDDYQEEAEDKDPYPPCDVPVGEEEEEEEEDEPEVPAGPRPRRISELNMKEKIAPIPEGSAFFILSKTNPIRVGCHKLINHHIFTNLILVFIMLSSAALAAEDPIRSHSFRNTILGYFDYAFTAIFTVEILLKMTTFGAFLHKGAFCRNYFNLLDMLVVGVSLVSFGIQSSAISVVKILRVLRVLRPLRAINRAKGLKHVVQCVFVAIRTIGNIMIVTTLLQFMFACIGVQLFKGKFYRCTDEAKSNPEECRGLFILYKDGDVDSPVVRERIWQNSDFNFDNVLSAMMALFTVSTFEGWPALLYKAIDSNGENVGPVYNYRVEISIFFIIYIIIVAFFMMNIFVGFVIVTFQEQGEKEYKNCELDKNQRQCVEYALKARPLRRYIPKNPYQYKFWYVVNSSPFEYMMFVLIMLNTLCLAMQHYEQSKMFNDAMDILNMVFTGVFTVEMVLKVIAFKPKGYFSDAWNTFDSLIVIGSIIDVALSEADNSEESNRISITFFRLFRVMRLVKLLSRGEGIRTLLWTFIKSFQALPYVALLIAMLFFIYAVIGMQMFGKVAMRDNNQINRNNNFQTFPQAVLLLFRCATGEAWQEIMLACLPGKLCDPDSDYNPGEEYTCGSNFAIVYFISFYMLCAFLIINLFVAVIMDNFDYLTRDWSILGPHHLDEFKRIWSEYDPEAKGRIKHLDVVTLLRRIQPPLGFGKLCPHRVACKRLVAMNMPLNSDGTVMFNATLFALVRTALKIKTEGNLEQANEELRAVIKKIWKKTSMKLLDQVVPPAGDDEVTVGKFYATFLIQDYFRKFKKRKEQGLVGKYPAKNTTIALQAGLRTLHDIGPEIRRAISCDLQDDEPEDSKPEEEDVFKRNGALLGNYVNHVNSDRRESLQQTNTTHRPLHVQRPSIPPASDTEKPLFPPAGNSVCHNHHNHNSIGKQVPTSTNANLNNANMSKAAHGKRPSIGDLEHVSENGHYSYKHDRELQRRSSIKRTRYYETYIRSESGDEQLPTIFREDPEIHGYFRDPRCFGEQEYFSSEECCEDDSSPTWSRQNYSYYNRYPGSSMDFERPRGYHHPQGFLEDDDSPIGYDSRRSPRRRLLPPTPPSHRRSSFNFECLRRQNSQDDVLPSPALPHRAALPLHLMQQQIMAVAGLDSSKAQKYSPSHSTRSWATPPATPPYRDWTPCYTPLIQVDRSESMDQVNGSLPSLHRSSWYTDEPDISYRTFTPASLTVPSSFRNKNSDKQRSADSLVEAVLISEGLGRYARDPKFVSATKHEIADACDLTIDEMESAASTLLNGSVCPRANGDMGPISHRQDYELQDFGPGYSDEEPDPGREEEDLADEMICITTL

| SMILES | pIC50 [1] | pIC50 [2] |
| --- | --- | --- |
| O=C1CC(=O)N(C2CCCC2)C(=O)N1CCc1cccc(Cl)c1 | 5.20 | < 4.00 |
| CC1(C)[C@@H]2CC[C@@]1(C)[C@@H](N1C(=O)CC(=O)N(CCc3ccc(Cl)cc3)C1=O)C2 | < 4.00 | < 4.00 |
| COC(=O)C1(N2C(=O)CC(=O)N(CCc3cccc(Cl)c3)C2=O)CCCC1 | 4.49 | 4.48 |
| O=C1CC(=O)N(C2CCCc3ccccc32)C(=O)N1C1CCCC1 (configuration not stated) | 4.71 | 4.70 |
| C[C@H](c1cccc2ccccc12)N1C(=O)CC(=O)N(CCc2cccc(Cl)c2)C1=O | 4.97 | 5.00 |
| CC1CCC(N2C(=O)CC(=O)N(CCc3ccc(Cl)cc3)C2=O)CC1 (configuration not stated) | 4.96 | 4.52 |
| CC1(C)CCC(N2C(=O)CC(=O)N(CCc3ccc(Cl)cc3)C2=O)C1 (configuration not stated) | 5.43 | 4.59 |
| O=C1CC(=O)N([C@H]2C[C@H]3CC[C@@H]2C3)C(=O)N1CCc1cccc(C(F)(F)F)c1 | 5.52 | < 4.00 |
| C[C@@H]1CCC[C@@H]1N1C(=O)CC(=O)N(CCc2ccc(Cl)cc2)C1=O | 5.51 | 5.29 |
| C[C@@H]1[C@@H](N2C(=O)CC(=O)N(CCc3ccc(Cl)cc3)C2=O)C[C@H]2C[C@@H]1C2(C)C | 4.66 | 4.55 |
| CC1CCC(N2C(=O)CC(=O)N(CCc3ccc(Cl)cc3)C2=O)C1 (configuration not stated) | 5.01 | 4.69 |
| C[C@H](c1cccc2ccccc12)N1C(=O)CC(=O)N(C2CCCC2)C1=O | 5.34 | 5.21 |
| C[C@H](C1CCCCC1)N1C(=O)CC(=O)N(CCc2cccc(Cl)c2)C1=O | 5.01 | < 4.00 |
| CO[C@H]1CCC[C@@H]1N1C(=O)CC(=O)N(CCc2cccc(Cl)c2)C1=O | 4.52 | 4.46 |
| O=C1CC(=O)N([C@H]2CCC[C@@H]2O)C(=O)N1CCc1cccc(Cl)c1 | < 4.00 | < 4.00 |
| CC(C)C(=O)O[C@H]1CCC[C@@H]1N1C(=O)CC(=O)N(CCc2cccc(Cl)c2)C1=O | 4.86 | 4.89 |
| O=C(OCc1ccccc1)N1CC[C@H](N2C(=O)CC(=O)N(CCc3cccc(Cl)c3)C2=O)C1 | 4.30 | 4.47 |
| O=C1CC(=O)N(C2CC3CCC2C3)C(=O)N1CCc1cccc(C(F)(F)F)c1 (racemic) | 5.62 | 4.00 |
| CC(CN1C(=O)CC(=O)N(C2CC3CCC2C3)C1=O)c1ccc(Cl)cc1 (racemic) | 5.47 | 5.10 |

| SMILES | pIC50 [1] | pIC50 [2] |
| --- | --- | --- |
| O=C(O)[C@H]1CC[C@@H](N2C(=O)CC(=O)N(CCc3cccc(Cl)c3)C2=O)C1 | < 4.00 | < 4.00 |
| O=C1CC(=O)N(C2CC3CCC2C3)C(=O)N1CCc1cc(Cl)cc(Cl)c1 (racemic) | 5.57 | 5.34 |
| CC1(C)[C@@H]2CC[C@H](CN3C(=O)CC(=O)N(CCc4ccc(Cl)cc4)C3=O)[C@H]1C2 | < 4.00 | < 4.00 |
| CC(C)c1ccc(CCN2C(=O)CC(=O)N(C3CCCC3)C2=O)cc1 | 4.41 | 4.24 |
| CC(C)C(=O)OCC1(N2C(=O)CC(=O)N(CCc3cccc(Cl)c3)C2=O)CCCC1 | 4.92 | 4.97 |
| CC(C)(CN1C(=O)CC(=O)N(C2CC3CCC2C3)C1=O)c1cccc(Cl)c1 (mixture of isomers) | 5.64 | 5.55 |
| CC(=O)O[C@H]1CCC[C@@H]1N1C(=O)CC(=O)N(CCc2cccc(Cl)c2)C1=O | < 4.00 | 4.32 |
| CC(C)(CN1C(=O)CC(=O)N(C2CCCC2)C1=O)c1cccc(C(F)(F)F)c1 | 5.66 | 5.38 |
| CC(CN1C(=O)CC(=O)N(C2CCCC2)C1=O)c1cccc(Cl)c1 (configuration not stated) | 5.38 | 4.68 |
| C[C@@H](C1CCCCC1)N1C(=O)CC(=O)N(CCc2cccc(Cl)c2)C1=O | 5.37 | < 4.00 |
| CC1(C)[C@@H]2CC[C@@]1(C)[C@@H](N1C(=O)CC(=O)N(CCc3cccc(Cl)c3)C1=O)C2 | < 4.00 | < 4.00 |
| CCOC(=O)[C@@H]1CCC[C@@H]1N1C(=O)CC(=O)N(CCc2cccc(Cl)c2)C1=O | 4.92 | 4.90 |
| COC(=O)[C@@H](Cc1ccccc1)N1C(=O)CC(=O)N(C2CCCC2)C1=O | 4.26 | 4.35 |
| O=C1CC(=O)N(C2Cc3ccccc3C2)C(=O)N1C1CCCC1 | 4.84 | 4.79 |
| O=C1CC(=O)N(C2CCc3ccccc32)C(=O)N1C1CCCC1 (configuration not stated) | 4.70 | 4.61 |
| O=C1CC(=O)N(C2CCCC2)C(=O)N1c1cccc(C(F)(F)F)c1 | < 4.00 | < 4.00 |
| CC1CCC(N2C(=O)CC(=O)N(CCc3cccc(Cl)c3)C2=O)CC1 (configuration not stated) | 4.46 | 4.34 |
| CC1(C)CCC[C@H]1N1C(=O)CC(=O)N(CCc2cccc(C(F)(F)F)c2)C1=O | 5.57 | 5.51 |
| O=C1CC(=O)N([C@@H]2C[C@@H]3CC[C@H]2C3)C(=O)N1CCc1cccc(C(F)(F)F)c1 | 5.68 | 4.12 |

| SMILES | pIC50 [1] | pIC50 [2] |
| --- | --- | --- |
| C[C@H]1CCCC[C@H]1N1C(=O)CC(=O)N(CCc2ccc(Cl)cc2)C1=O | 5.21 | 5.08 |
| CC(=O)OCC1(N2C(=O)CC(=O)N(CCc3cccc(Cl)c3)C2=O)CCCC1 | 4.41 | 4.54 |
| CC(Cc1ccc(Cl)cc1)N1C(=O)CC(=O)N(C2CC3CCC2C3)C1=O (racemic) | 5.44 | 5.39 |
| C[C@H]1CCC[C@H]1N1C(=O)CC(=O)N(CCc2ccc(Cl)cc2)C1=O | 5.55 | 5.00 |
| C[C@H]1[C@H](N2C(=O)CC(=O)N(CCc3ccc(Cl)cc3)C2=O)C[C@@H]2C[C@H]1C2(C)C | 4.74 | < 4.00 |
| C[C@H]1CCC[C@@H]1N1C(=O)CC(=O)N(CCc2ccc(Cl)cc2)C1=O (racemic) | 5.15 | 4.64 |
| C[C@H]1CCCC[C@H]1N1C(=O)CC(=O)N(CCc2cccc(Cl)c2)C1=O | 5.43 | 5.43 |
| CC1(C)CCC(N2C(=O)CC(=O)N(CCc3cccc(Cl)c3)C2=O)C1 (configuration not stated) | 5.25 | 4.37 |
| CC1(C)CCC[C@H]1N1C(=O)CC(=O)N(CCc2ccc(Cl)cc2)C1=O | 5.33 | 5.32 |
| O=C1CC(=O)N(C2CCCC2)C(=O)N1CCc1cc(Cl)cc(Cl)c1 | 5.85 | 5.48 |
| CC(C)OC(=O)[C@H]1CC[C@@H](N2C(=O)CC(=O)N(CCc3cccc(Cl)c3)C2=O)C1 | 4.98 | 5.07 |
| CCC1CCC(N2C(=O)CC(=O)N(CCc3ccc(Cl)cc3)C2=O)C1 (racemic) | 5.17 | 4.54 |
| O=C1CC(=O)N(C2CCCC2)C(=O)N1Cc1ccc(Cl)cc1 | 4.75 | 4.29 |
| CC1(C)CCC[C@@H]1N1C(=O)CC(=O)N(CCc2ccc(Cl)cc2)C1=O | 5.77 | 5.64 |
| O=C1CC(=O)N(C[C@H]2CCCO2)C(=O)N1CCc1ccc(Cl)cc1 | < 4.00 | < 4.00 |
| O=C1CC(=O)N(C2CCCC2)C(=O)N1CC1(c2ccc(Cl)cc2)CC1 | 5.14 | < 4.00 |
| C[C@@H]1[C@@H](C)CC[C@@H]1N1C(=O)CC(=O)N(CCc2cccc(Cl)c2)C1=O | 5.51 | 4.88 |
| CC1CCC(N2C(=O)CC(=O)N(CCc3cccc(Cl)c3)C2=O)C1 (configuration not stated) | 5.43 | 4.42 |
